Source: ChEMBL document CHEMBL2177074, “Variation of the net charge, lipophilicity, and side chain flexibility in Dmt(1)-DALDA: Effect on Opioid Activity and Biodistribution” (J Med Chem, 2012)
The source made the active and inactive calls. Non-standard residues stand in square brackets, D forms with d. Residues, ends and D or L forms follow the SMILES beside them. Dmt = Cc1cc(O)cc(C)c1C[C@H](N)C(=O)O; dCit = NC(=O)NCCC[C@@H](N)C(=O)O; NMeNle = CCCC[C@H](NC)C(=O)O; Nle = CCCC[C@H](N)C(=O)O

Experiments:
[1] = molecular target: Delta-type opioid receptor (Mus musculus, UniProt P32300); experiment: (§1) Agonist activity at delta opioid receptor in mouse vas deferens; type: functional, tissue-based
Procedure, shortened: (§2)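 Isolated tissue bioassays: mouse vas deferens and guinea pig ileum preparations. A [Leu5]enkephalin dose-response curve was run as standard on each preparation, and test IC50 values were normalized against it.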

[2] = molecular target: Mu-type opioid receptor (Cavia porcellus) (UniProt P97266); experiment: (§3) Agonist activity at mu opioid receptor in guinea pig ileum; type: functional, tissue-based; procedure, shortened: as §2
[3] = molecular target: Kappa-type opioid receptor (Cavia porcellus, UniProt P41144); experiment: Displacement of [3H]U69,593 from kappa opioid receptor in guinea pig ileum membranes after 2 hrs; type: cell membranes, Membrane
[4] = molecular target: Delta-type opioid receptor (Rattus norvegicus, UniProt P33533); experiment: Displacement of [3H]DSLET from delta opioid receptor in rat brain membranes after 2 hrs; type: cell membranes
Mu-type opioid receptor [5] = molecular target: Mu-type opioid receptor (Rattus norvegicus, UniProt P33535); experiment: Displacement of [3H]DAMGO from mu opioid receptor in rat brain membranes after 2 hrs; type: cell membranes
Mus musculus [6] = experiment: Antinociceptive activity in sc dosed CD1 mouse assessed as thermal-stimulus induced tail flick latency after 30 mins; settings: 0.5 h
Mus musculus [7] = experiment: Antinociceptive activity in CD1 mouse assessed as AUC of thermal-stimulus induced tail flick latency assessed per min at 1 umol/kg, ip up to 120 mins; type: functional
Mus musculus [8] = experiment: Antinociceptive activity in sc dosed CD1 mouse assessed as thermal-stimulus induced tail flick latency; type: functional
Procedure, shortened: (§4)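 Male CD-1 mice (25–35 g) dosed s.c. at 10 µl/g. Radiant-heat tail-flick latency measured with a 10 s cut-off and expressed as %MPE. At least three doses, 5–6 mice per dose.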

Mus musculus [9] = experiment: Antinociceptive activity in CD1 mouse assessed as thermal-stimulus induced tail flick latency at 1 umol/kg, ip after 60 mins; type: functional, organism-based
Mus musculus [10] = experiment: Antinociceptive activity in CD1 mouse assessed as thermal-stimulus induced tail flick latency at 1 umol/kg, ip up to 120 mins; type: functional, organism-based
Mu-type opioid receptor [11] = molecular target: Mu-type opioid receptor (Cavia porcellus, UniProt P97266); experiment: as §3; type: functional, tissue-based; procedure, shortened: as §2
Mus musculus [12] = experiment: Antinociceptive activity in sc dosed CD1 mouse assessed as thermal-stimulus induced tail flick latency after 2 to 3 hrs; type: functional, organism-based; procedure, shortened: as §4
Mus musculus [13] = experiment: Antinociceptive activity in sc dosed CD1 mouse assessed as thermal-stimulus induced tail flick latency after 1 hr relative to morphine; type: functional; procedure, shortened: as §4
Mus musculus [14] = experiment: Antinociceptive activity in sc dosed CD1 mouse assessed as thermal-stimulus induced tail flick latency after 1 hr; type: functional; procedure, shortened: as §4
Mus musculus [15] = experiment: Antinociceptive activity in CD1 mouse assessed as thermal-stimulus induced tail flick latency at 1 umol/kg, ip after 45 to 60 mins; type: functional, organism-based
[16] = Metabolic stability in mouse plasma assessed as compound recovery after 2 hrs; type: ADME, cell-free; settings: read-out: Stability
Procedure, shortened: (§5)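 100 µg unlabelled peptide in Krebs-Henseleit buffer pH 7.4 incubated at 37 °C with shaking, in 250 µl mouse plasma or brain homogenate (150 µg protein). Aliquots quenched with TFA, heated 5 min at 95 °C, then centrifuged. Supernatants analysed by UPLC or HPLC (210 nm); recovery measured after 2 h.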

[17] = Metabolic stability in mouse brain assessed as compound recovery after 2 hrs; type: ADME, tissue-based; settings: read-out: Stability; procedure, shortened: as §5
Serum = experiment: Biodistribution in ICR-CD1 mouse serum at 30000 cpm/uL, iv after 15 mins; type: ADME, organism-based; settings: in vivo, 0.25 h
Procedure, shortened: (§6)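 After intravenous 125I-peptide, kidneys, liver and other organs collected immediately after brain dissection, weighed and gamma-counted. Serum obtained by centrifugation at 10 000 × g for 15 min. Results expressed as % of injected dose per g tissue, normalized to body weight.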

Brain [18] = experiment: Blood brain barrier transport in ICR-CD1 mouse brain assessed as brain efflux rate coefficient at 30000 cpm/uL, iv; type: ADME, organism-based; settings: in vivo
Brain [19] = experiment: Blood brain barrier transport in ICR-CD1 mouse brain assessed as unidirectional initial influx rate at 30000 cpm/uL, iv; type: ADME, organism-based; settings: in vivo
Mus musculus [20] = experiment: Antinociceptive activity in CD1 mouse assessed as thermal-stimulus induced tail flick latency at 1 umol/kg, ip after 45 mins; type: functional, organism-based
Kidney = experiment: Biodistribution in ICR-CD1 mouse kidney at 30000 cpm/uL, iv; type: ADME, organism-based; settings: in vivo; procedure, shortened: as §6
Liver = experiment: Biodistribution in ICR-CD1 mouse liver at 30000 cpm/uL, iv; type: ADME, organism-based; settings: in vivo; procedure, shortened: as §6
[21] = molecular target: Delta-type opioid receptor (Mus musculus) (UniProt P32300); experiment: as §1; type: functional, tissue-based; procedure, shortened: as §2
Mus musculus [22] = experiment: Antinociceptive activity in sc dosed CD1 mouse assessed as thermal-stimulus induced tail flick latency after 6 to 7 hrs; type: functional, organism-based; procedure, shortened: as §4
Mus musculus [23] = experiment: Antinociceptive activity in sc dosed CD1 mouse assessed as thermal-stimulus induced tail flick latency after 2 hrs; type: functional; procedure, shortened: as §4
[24] = Half life in sheep blood; type: ADME, cell-free, Ovis aries, Plasma

Mu-type opioid receptor (Cavia porcellus, UniProt P97266), sequence (P97266 whole entry): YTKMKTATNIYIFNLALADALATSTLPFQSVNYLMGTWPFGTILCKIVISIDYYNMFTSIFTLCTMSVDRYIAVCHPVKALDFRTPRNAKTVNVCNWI
Delta-type opioid receptor (Mus musculus, UniProt P32300), sequence (P32300 whole entry): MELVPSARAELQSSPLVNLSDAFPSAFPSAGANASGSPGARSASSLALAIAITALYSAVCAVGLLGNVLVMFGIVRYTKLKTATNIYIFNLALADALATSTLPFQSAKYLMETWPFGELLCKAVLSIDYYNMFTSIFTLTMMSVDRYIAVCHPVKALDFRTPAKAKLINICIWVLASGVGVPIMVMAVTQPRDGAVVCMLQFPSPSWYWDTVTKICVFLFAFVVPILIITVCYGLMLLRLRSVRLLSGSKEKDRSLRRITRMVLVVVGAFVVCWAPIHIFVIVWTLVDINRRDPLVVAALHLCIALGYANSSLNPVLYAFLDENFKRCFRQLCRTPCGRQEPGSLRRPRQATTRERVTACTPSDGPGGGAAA
Delta-type opioid receptor (Rattus norvegicus, UniProt P33533), sequence (P33533 whole entry): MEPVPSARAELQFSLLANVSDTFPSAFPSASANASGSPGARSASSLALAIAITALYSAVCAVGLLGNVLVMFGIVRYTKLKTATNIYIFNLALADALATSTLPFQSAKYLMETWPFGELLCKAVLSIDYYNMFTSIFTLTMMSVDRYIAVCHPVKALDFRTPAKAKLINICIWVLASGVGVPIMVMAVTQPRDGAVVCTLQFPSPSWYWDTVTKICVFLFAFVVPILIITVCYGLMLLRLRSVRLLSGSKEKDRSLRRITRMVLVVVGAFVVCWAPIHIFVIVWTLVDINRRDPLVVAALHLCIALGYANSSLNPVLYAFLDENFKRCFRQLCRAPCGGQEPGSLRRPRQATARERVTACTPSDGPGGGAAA
Kappa-type opioid receptor, sequence (P41144 whole entry): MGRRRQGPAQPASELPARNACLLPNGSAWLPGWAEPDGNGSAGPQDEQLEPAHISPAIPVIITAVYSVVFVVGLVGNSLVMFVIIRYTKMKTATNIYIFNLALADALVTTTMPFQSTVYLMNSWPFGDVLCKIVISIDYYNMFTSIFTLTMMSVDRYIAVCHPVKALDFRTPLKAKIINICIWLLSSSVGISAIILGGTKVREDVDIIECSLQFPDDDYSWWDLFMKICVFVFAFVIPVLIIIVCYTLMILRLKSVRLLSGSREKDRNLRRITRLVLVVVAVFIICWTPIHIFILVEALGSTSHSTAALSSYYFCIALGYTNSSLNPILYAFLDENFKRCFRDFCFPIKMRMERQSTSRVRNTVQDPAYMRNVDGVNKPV
Mu-type opioid receptor (Rattus norvegicus, UniProt P33535), sequence (P33535 whole entry): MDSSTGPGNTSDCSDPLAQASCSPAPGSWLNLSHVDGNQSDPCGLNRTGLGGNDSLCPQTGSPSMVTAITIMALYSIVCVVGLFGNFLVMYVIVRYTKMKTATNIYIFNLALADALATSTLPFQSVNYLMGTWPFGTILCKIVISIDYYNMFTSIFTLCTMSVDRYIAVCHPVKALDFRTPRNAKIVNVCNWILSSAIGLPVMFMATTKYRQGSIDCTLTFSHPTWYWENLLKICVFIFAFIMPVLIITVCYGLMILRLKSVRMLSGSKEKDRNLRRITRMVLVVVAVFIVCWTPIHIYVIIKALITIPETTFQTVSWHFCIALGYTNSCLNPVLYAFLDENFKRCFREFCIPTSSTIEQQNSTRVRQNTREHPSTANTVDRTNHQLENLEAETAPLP
Mu-type opioid receptor (Cavia porcellus), sequence (P97266 whole entry): as the sequence (P97266 whole entry) above
Delta-type opioid receptor (Mus musculus), sequence (P32300 whole entry): as the sequence (P32300 whole entry) above

Row | SMILES | IC50 [1] | Ki [3] | Ki [4] | Ki (Mu-type opioid receptor [5]) | Activity (Mus musculus [7]) | Activity (Mus musculus [10]) | IC50 (Mu-type opioid receptor [11]) | remaining at 2 h [16] | remaining at 2 h [17] | Drug uptake (Serum) | Activity (Brain [18]) | Kin (Brain [19]) | other results
1 | CCCC[C@@H](C(N)=O)N1Cc2ccccc2C[C@H](NC(=O)[C@@H](CCCNC(N)=O)NC(=O)[C@@H](N)Cc2c(C)cc(O)cc2C)C1=O | 1.16 nM | 11.1 nM | 3.18 nM | 0.93 nM | – | – | – | – | – | – | – | – | IC35 [2]: 0.78 nM
2 | CN1CC[C@]23c4c5ccc(O)c4O[C@H]2[C@@H](O)C=C[C@H]3[C@H]1C5 [MORPHINE] | – | – | – | – | 66 %.min | – | – | – | – | – | – | – | ED50 (Mus musculus [6]): 6.6 µmol/kg
3 | CCCC[C@H](NC(=O)[C@H](Cc1ccccc1)NC(=O)[C@@H](CCCNC(=N)N)NC(=O)[C@@H](N)Cc1c(C)cc(O)cc1C)C(N)=O (H-[Dmt][dR]F[Nle]-NH2) | – | – | – | – | 65 %.min | Active | – | – | – | – | – | – | ED50 (Mus musculus [8]): > 6 µmol/kg; Activity (Mus musculus [9]): Active
4 | Cc1cc(O)cc(C)c1C[C@H](N)C(=O)N[C@H](CCCNC(N)=O)C(=O)N[C@H]1Cc2ccccc2CN([C@@H](CCCCN)C(N)=O)C1=O | 1000 nM | – | 56.9 nM | 2.62 nM | – | – | 49 nM | – | – | – | – | – | –
5 | Cc1cc(O)cc(C)c1C[C@H](N)C(=O)N[C@H](CCCNC(N)=O)C(=O)N[C@@H](Cc1ccccc1)C(=O)N(C)[C@@H](CCCCN)C(N)=O | 4.4 nM | 11.5 nM | 39.2 nM | 0.94 nM | 1412 %.min | Active | 1.01 nM | 104% | 95% | Active | 0.01 min⁻¹ | 11.35 µL/g/min | Activity (Mus musculus [12]): Active; Ratio (Mus musculus [13]): 41; ED50 (Mus musculus [14]): 0.16 µmol/kg; Activity (Mus musculus [15]): Active
6 | C[C@@H](NC(=O)[C@@H](N)Cc1ccc(O)cc1)C(=O)N[C@@H](Cc1ccccc1)C(=O)NCC(=O)N[C@@H](Cc1ccc(O)cc1)C(=O)N1CCC[C@H]1C(=O)N[C@@H](CO)C(N)=O [DERMORPHIN] | – | – | – | – | 46 %.min | – | – | – | – | – | – | – | –
7 | Cc1cc(O)cc(C)c1C[C@H](N)C(=O)N[C@H](CCCNC(N)=O)C(=O)N[C@@H](Cc1ccccc1)C(=O)N[C@@H](CCCCN)C(N)=O | 1.4 nM | 20.9 nM | 50 nM | 0.57 nM | 521 %.min | Active | 0.31 nM | 98.3% | 96.2% | Active | 0.027 min⁻¹ | 14.91 µL/g/min | Activity (Mus musculus [12]): Active; Ratio (Mus musculus [13]): 29; ED50 (Mus musculus [14]): 0.23 µmol/kg; Activity (Mus musculus [20]): Active; Activity (Mus musculus [9]): Active; Drug uptake (Kidney): Active; Drug uptake (Liver): Active
8 | Cc1cc(O)cc(C)c1C[C@H](N)C(=O)N[C@H](CCCNC(=N)N)C(=O)N[C@H]1Cc2ccccc2CN([C@@H](CCCCN)C(N)=O)C1=O | – | – | 38.6 nM | 0.61 nM | – | – | 76 nM | – | – | – | – | – | IC25 [21]: 64 nM
9 | CCCC[C@@H](C(N)=O)N(C)C(=O)[C@H](Cc1ccccc1)NC(=O)[C@@H](CCCN=C(N)N)NC(=O)[C@@H](N)Cc1c(C)cc(O)cc1C | 1.5 nM | 14.4 nM | 16 nM | 0.26 nM | – | – | 4.35 nM | – | – | – | – | – | –
10 | CCCC[C@H](NC(=O)[C@H](Cc1ccccc1)NC(=O)[C@@H](CCCN=C(N)N)NC(=O)[C@@H](N)Cc1c(C)cc(O)cc1C)C(N)=O (H-[Dmt][dR]F[Nle]-NH2) | 6.2 nM | 16.2 nM | 15.2 nM | 0.23 nM | – | – | 2.2 nM | 90.2% | 104% | Active | -0.039 min⁻¹ | 8.48 µL/g/min | Drug uptake (Liver): Active
11 | CCCC[C@@H](C(N)=O)N(C)C(=O)[C@H](Cc1ccccc1)NC(=O)[C@@H](CCCNC(N)=O)NC(=O)[C@@H](N)Cc1c(C)cc(O)cc1C (H-[Dmt][dCit]F[NMeNle]-NH2) | 1.5 nM | > 10 nM | 5.03 nM | 2.92 nM | – | – | 0.65 nM | – | – | – | – | – | –
12 | Cc1cc(O)cc(C)c1C[C@H](N)C(=O)N[C@H](CCCNC(=N)N)C(=O)N[C@@H](Cc1ccccc1)C(=O)N(C)[C@@H](CCCCN)C(N)=O | 7 nM | 56.1 nM | 309 nM | 0.26 nM | – | Active | 8.3 nM | 112% | 94% | Active | 0.028 min⁻¹ | 18.11 µL/g/min | Activity (Mus musculus [22]): Dose-dependent effect; ED50 (Mus musculus [23]): 0.13 µmol/kg; Activity (Mus musculus [15]): Active
13 | CCCC[C@H](NC(=O)[C@H](Cc1ccccc1)NC(=O)[C@@H](CCCNC(N)=O)NC(=O)[C@@H](N)Cc1c(C)cc(O)cc1C)C(N)=O (H-[Dmt][dCit]F[Nle]-NH2) | 4.7 nM | 98.5 nM | 3.98 nM | 0.79 nM | – | – | 0.89 nM | – | – | – | – | – | –
14 | Cc1cc(O)cc(C)c1C[C@H](N)C(=O)N[C@H](CCCNC(=N)N)C(=O)N[C@@H](Cc1ccccc1)C(=O)N[C@@H](CCCCN)C(N)=O | – | – | – | – | 750 %.min | Active | – | 94.7% | 103% | Active | 0.058 min⁻¹ | 9.44 µL/g/min | half-life [24]: 1.8 h; Activity (Mus musculus [22]): Dose-dependent effect; ED50 (Mus musculus [23]): 0.15 µmol/kg; Activity (Mus musculus [9]): Active; Drug uptake (Kidney): Active
15 | CCCC[C@@H](C(N)=O)N1Cc2ccccc2C[C@H](NC(=O)[C@@H](CCCN=C(N)N)NC(=O)[C@@H](N)Cc2c(C)cc(O)cc2C)C1=O | 3.1 nM | 1.12 nM | 7.46 nM | 0.43 nM | – | – | 1.45 nM | – | – | – | – | – | –
16 | Cc1cc(O)cc(C)c1C[C@H](N)C(=O)N[C@H](CCCN=C(N)N)C(=O)N[C@H]1Cc2ccccc2CN(CC(N)=O)C1=O | – | – | – | – | – | – | – | 107% | 99.6% | Active | 0.096 min⁻¹ | 14.89 µL/g/min | Drug uptake (Kidney): Active
17 | Cc1cc(O)cc(C)c1C[C@H](N)C(=O)N[C@H](CCCNC(=N)N)C(=O)N[C@H]1Cc2ccccc2CN(CC(N)=O)C1=O | – | – | – | – | 253 %.min | Active | – | – | – | – | – | – | Activity (Mus musculus [22]): Dose-dependent effect; Ratio (Mus musculus [13]): 14; ED50 (Mus musculus [14]): 0.47 µmol/kg
